Measurements: ChEMBL document CHEMBL4312003, “Optimization of biaryloxazolidinone as promising antibacterial agents against antibiotic-susceptible and antibiotic-resistant gram-positive bacteria” (Eur J Med Chem, 2020)
Values after ≈ are worked out from the molar mass of the structure shown.

What was measured:
Staphylococcus aureus [1] = experiment: Antibacterial activity against Staphylococcus aureus ATCC 29213 assessed as complete reduction in bacterial cell growth by CLSI protocol based broth liquid microdilution method; type: functional
Method in brief: (§1)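 Broth liquid microdilution per CLSI guidelines; isolates identified on an automated MicroScan system before testing. MIC taken as lowest concentration giving total inhibition of bacterial growth, reported in μg/mL. S. aureus ATCC29213 run as the control strain.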

Staphylococcus aureus [2] = experiment: Antibacterial activity against methicillin-resistant Staphylococcus aureus assessed as complete reduction in bacterial cell growth by CLSI protocol based broth liquid microdilution method; type: functional; method in brief: as §1
Staphylococcus aureus [3] = experiment: Antibacterial activity against methicillin-sensitive Staphylococcus aureus assessed as complete reduction in bacterial cell growth by CLSI protocol based broth liquid microdilution method; type: functional; method in brief: as §1
Enterococcus faecalis [4] = experiment: Antibacterial activity against linezolid-resistant Enterococcus faecalis assessed as complete reduction in bacterial cell growth by CLSI protocol based broth liquid microdilution method; type: functional; method in brief: as §1
Enterococcus faecium [5] = experiment: Antibacterial activity against vancomycin-resistant Enterococcus faecium assessed as complete reduction in bacterial cell growth by CLSI protocol based broth liquid microdilution method; type: functional; method in brief: as §1
Staphylococcus aureus [6] = experiment: Antibacterial activity against clinical isolates of methicillin-resistant Staphylococcus aureus assessed as complete reduction in bacterial cell growth by CLSI protocol based broth liquid microdilution method; type: functional; method in brief: as §1
Staphylococcus aureus [7] = experiment: Antibacterial activity against clinical isolates of methicillin-sensitive Staphylococcus aureus assessed as reduction in bacterial cell growth by CLSI protocol based broth microdilution method; type: functional; method in brief: as §1
Enterococcus faecalis [8] = experiment: Antibacterial activity against clinical isolates of linezolid-resistant Enterococcus faecalis assessed as complete reduction in bacterial cell growth by CLSI protocol based broth liquid microdilution method; type: functional; method in brief: as §1
Enterococcus faecium [9] = experiment: Antibacterial activity against clinical isolates of vancomycin-resistant Enterococcus faecium assessed as complete reduction in bacterial cell growth by CLSI protocol based broth liquid microdilution method; type: functional; method in brief: as §1
[10] = Stability in simulated gastric acid assessed as compound remaining at pH 1.2 incubated for 0.5 hrs; type: ADME; details: read-out: Stability
[11] = Stability in simulated gastric acid assessed as compound remaining at pH 1.2 incubated for 1 hr; type: ADME; details: read-out: Stability
[12] = Stability in simulated gastric acid assessed as compound remaining at pH 1.2 incubated for 1.5 hrs; type: ADME; details: read-out: Stability
[13] = Stability in simulated gastric acid assessed as compound remaining at pH 1.2 incubated for 2 hrs; type: ADME; details: read-out: Stability
[14] = Solubility of compound in water by UV spectrophotometric analysis; type: physicochemical
HepG2 = experiment: Cytotoxicity against human HepG2 cells assessed as reduction in cell viability incubated for 48 hrs by MTT assay; type: cell-based; details: HepG2, 48 h
Method in brief: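 HepG2 cells were grown in RPMI1640 with 10% FBS and plated at about 4×10^4 cells/well in MEM. After 24 h at 37 °C in 5% CO2, compounds were added at the indicated final concentrations for 48 h. MTT was added (0.5 mg/mL final) for 4 h at 37 °C and the formazan dissolved in DMSO. Absorbance was read at 492 nm (630 nm reference). Each compound was tested three times; IC50 given as mean ± SD.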

[15] = Stability in human liver microsomes assessed as half life at 1.5 uM preincubated for 5 mins with NADPH and measured after 45 mins by LC/MS analysis; type: ADME, Microsome
Method in brief: (§2)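 Compound solution at 1.5 µM with 0.75 mg/mL microsomes (before NADPH addition) was preincubated 5 min at 37 °C. Reactions were started with NADPH (6 mM stock). Samples were quenched with acetonitrile containing internal standard at 0, 5, 15, 30 and 45 min, then centrifuged, and the supernatant was diluted with water for LC/MS. Runs were in duplicate. T1/2 = ln2/k from the log-linear slope, and CLint was derived from T1/2.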

[16] = Stability in human liver microsomes assessed as intrinsic clearance at 1.5 uM preincubated for 5 mins with NADPH and measured after 45 mins by LC/MS analysis; type: ADME, Microsome; details: read-out: CLH; method in brief: as §2
[17] = Stability in human liver microsomes assessed as compound remaining at 1.5 uM preincubated for 5 mins with NADPH and measured after 45 mins by LC/MS analysis; type: ADME, Microsome; method in brief: as §2
MAO-A = biological target: T1, MAO-A (Homo sapiens, UniProt P21397); experiment: Inhibition of recombinant human MAO-A (active motif 31502) at 30 uM using luciferin as substrate incubated for 15 mins followed by substrate addition and measured after 60 mins by luminescence based method relative to control; details: probe luciferin
T1 sequence (P21397 whole entry): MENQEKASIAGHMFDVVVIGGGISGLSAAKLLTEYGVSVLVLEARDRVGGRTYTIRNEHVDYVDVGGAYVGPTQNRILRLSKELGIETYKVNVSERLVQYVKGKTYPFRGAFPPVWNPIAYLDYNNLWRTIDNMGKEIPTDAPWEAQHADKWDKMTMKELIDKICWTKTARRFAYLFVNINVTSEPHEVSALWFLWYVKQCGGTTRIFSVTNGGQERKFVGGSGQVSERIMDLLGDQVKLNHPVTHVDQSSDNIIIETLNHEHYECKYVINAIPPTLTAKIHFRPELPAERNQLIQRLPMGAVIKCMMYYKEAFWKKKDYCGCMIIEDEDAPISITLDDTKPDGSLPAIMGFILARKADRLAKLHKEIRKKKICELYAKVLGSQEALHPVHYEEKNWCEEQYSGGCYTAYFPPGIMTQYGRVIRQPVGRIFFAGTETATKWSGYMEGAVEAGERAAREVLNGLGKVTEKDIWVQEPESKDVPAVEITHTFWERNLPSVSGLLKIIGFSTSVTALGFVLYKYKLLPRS
Method in brief: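 Recombinant human MAO-A was measured with the MAO-Glo kit, modified. Compounds were in DMSO (1% DMSO final) and preincubated with enzyme 15 min at room temperature. Luciferin-derivative substrate was then added and the reaction run 60 min at room temperature. Luciferase detection reagent was added for 20 min and luminescence read. Buffer without enzyme served as the 100% inhibition control; DMSO alone as the no-inhibition control. Percent inhibition = (Max − signal)/(Max − Min)×100.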

Staphylococcus aureus [18] = experiment: Potency index, ratio of rade-zolid MIC to compound MIC for antibacterial activity against Staphylococcus aureus ATCC 29213 by CLSI protocol based broth liquid microdilution method; type: functional
Staphylococcus aureus [19] = experiment: Potency index, ratio of rade-zolid MIC to compound MIC for antibacterial activity against methicillin-sensitive Staphylococcus aureus by CLSI protocol based broth liquid microdilution method; type: functional
Enterococcus faecalis [20] = experiment: Potency index, ratio of rade-zolid MIC to compound MIC for antibacterial activity against linezolid-resistant Enterococcus faecalis by CLSI protocol based broth liquid microdilution method; type: functional
Enterococcus faecium [21] = experiment: Potency index, ratio of rade-zolid MIC to compound MIC for antibacterial activity against vancomycin-resistant Enterococcus faecium by CLSI protocol based broth liquid microdilution method; type: functional

Row | Structure (SMILES) | MIC (Staphylococcus aureus [1]) [µg/mL] | MIC (Staphylococcus aureus [2]) [µg/mL] | MIC (Staphylococcus aureus [3]) [µg/mL] | MIC (Enterococcus faecalis [4]) [µg/mL] | MIC (Enterococcus faecium [5]) [µg/mL] | MIC (Staphylococcus aureus [6]) [µg/mL] | MIC (Staphylococcus aureus [7]) [µg/mL] | MIC (Enterococcus faecalis [8]) [µg/mL] | MIC (Enterococcus faecium [9]) [µg/mL] | remaining at 0.5 h [10] [%] | remaining at 1 h [11] [%] | remaining at 1.5 h [12] [%] | remaining at 2 h [13] [%] | solubility [14] [µg/mL] | IC50 (HepG2) [µM] | CLint scaled at 1.5 µM [16] [mL/min/kg] | inhibition at 1 h, 30 µM (MAO-A) [%] | Ratio (Staphylococcus aureus [18]) | Ratio (Staphylococcus aureus [19]) | Ratio (Enterococcus faecalis [20]) | also measured
1 | CC(=O)NC[C@H]1CN(c2ccc(-c3ccc(/C=N/N4CCN(C)CC4)nc3)c(F)c2)C(=O)O1 | 0.125 (≈ 0.275 µM) | 0.125 (≈ 0.275 µM) | 0.125 (≈ 0.275 µM) | 0.25 (≈ 0.55 µM) | 0.25 (≈ 0.55 µM) | 2 (≈ 4.4 µM) | 2 (≈ 4.4 µM) | 0.25 to 0.5 (≈ 0.55 to 1.1 µM) | 0.25 to 0.5 (≈ 0.55 to 1.1 µM) | 98.3 | 96.8 | 96.2 | 95.8 | 63 (≈ 139 µM) | > 25 | 17.2 | 79 | 2 - 4 | 2 - 4 | 2 - 4 | half-life at 1.5 µM ([15]; liver microsomes): 1.68 h; remaining at 0.75 h, 1.5 µM ([17]; liver microsomes, read-out: Stability): 74.9%; Ratio (Enterococcus faecium [21]): 2 - 4
2 | CC(=O)NC[C@H]1CN(c2ccc(-c3ccc(/C=N/N4CC[S+]([O-])CC4)c(O)c3)c(F)c2)C(=O)O1 | 0.25 (≈ 0.512 µM) | 0.125 (≈ 0.256 µM) | 0.25 (≈ 0.512 µM) | 0.25 (≈ 0.512 µM) | 0.25 (≈ 0.512 µM) | 0.5 to 1 (≈ 1.02 to 2.05 µM) | 0.5 (≈ 1.02 µM) | 0.5 (≈ 1.02 µM) | 0.5 (≈ 1.02 µM) | – | – | – | – | – | – | – | 88 | – | – | – | –
3 | CC(=O)NC[C@H]1CN(c2ccc(-c3ccc(/C=N/N4CCSCC4)nc3)c(F)c2)C(=O)O1 | 0.125 (≈ 0.273 µM) | 0.125 (≈ 0.273 µM) | 0.25 (≈ 0.546 µM) | 0.25 (≈ 0.546 µM) | 0.25 (≈ 0.546 µM) | – | 0.25 to 0.5 (≈ 0.546 to 1.09 µM) | 0.5 (≈ 1.09 µM) | 1 (≈ 2.19 µM) | 99.4 | 99 | 98.6 | 98 | 57 (≈ 125 µM) | > 25 | 90.3 | 75 | 2 - 4 | 2 - 4 | 2 - 4 | t1/2 ([15]; microsomes, 0.75 h, 1.5 µM): 0.3207 h; Stability ([17]; microsomes, 0.75 h, 1.5 µM): 0.62%; Ratio (Enterococcus faecium [21]): 2 - 4
4 | COC(=O)N1CCN(/N=C/c2ccc(-c3ccc(N4C[C@H](CNC(C)=O)OC4=O)cc3F)cc2O)CC1 | 0.5 (≈ 0.974 µM) | 0.5 (≈ 0.974 µM) | 0.5 (≈ 0.974 µM) | 0.5 (≈ 0.974 µM) | 0.5 (≈ 0.974 µM) | 2 (≈ 3.89 µM) | 2 (≈ 3.89 µM) | 2 (≈ 3.89 µM) | 2 (≈ 3.89 µM) | – | – | – | – | – | – | – | – | – | – | – | –
